From PubChem BioAssay
Arbovirus inh – blocks arbovirus infection | arbovirus infection cell-based antiviral screen | inhibition, % at 10 µM | 0.37% of 200,000 active | AID 1251; in the data active means inhibition above about 30%
Rad51 HR inh – blocks human Rad51 in homologous recombination. Q06609. hRad51 DNA strand exchange, fluorescence dequenching. inhibition, % at 10 µM. 0.085% of 200,000 active;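 active means inhibition above 40% at the single screening dose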;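 further: 0% = DMSO control wells and 100% = blanks with heterologous ssDNA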
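System: hRad51 filaments on single-stranded DNA; reagent: Fluorescein- and BHQ1-tagged 47-mer duplex; compound dosing: one concentration, 10 µM final; timing: filaments 15 min 37 °C, then compound 30 min; measured by: fluorescein emission 520 nm, excitation 485 nm; benchmarks: per-plate controls and blanks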
CHOP inhibitor – blocks CHOP induction under ER stress; CHO-K1 CHOP-promoter luciferase, tunicamycin-induced, 15-18 h; 3.8% of 220,000 active; inhibition, % at 10 µM; AID 2732;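 active means compounds that reduced the stress-induced luciferase reporter signal by more than about 70% of percent inhibition, limit read from the data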;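 further: 0% = tunicamycin plus vehicle and 100% = wells without tunicamycin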
L major viab – Leishmania major promastigote growth inhibition. Leishmania major promastigotes, resazurin fluorescence viability. inhibition, % at 10 µM. 9% of 200,000 active;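 further: promastigotes grown with compound for 44 hours at 28 °C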
Wee1 degr inh – blocks degradation of human Wee1 kinase. P30291. HeLa Luc-Wee1K328M stability, luciferase luminescence; 100% = proteasome inhibitor MG132 effect. reporter increase, % at 5 µM. 1.2% of 220,000 active. AID 1321;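 active means activation above the mean of all tested compounds plus 3 SD, set per screening run, cut at about 8.8% in these data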;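 further: cells exposed to compound for 20 h before luminescence read; 0% = DMSO alone and 100% = MG132 at 30 µM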
PKD1 kinase inh – inhibitors of human PKD1 kinase; Q15139; PKD1 kinase fluorescence polarization assay; inhibition, % (concentration not given with the values); 0.056% of 200,000 active; AID 797
Target sequence (Q15139 whole entry, looked up): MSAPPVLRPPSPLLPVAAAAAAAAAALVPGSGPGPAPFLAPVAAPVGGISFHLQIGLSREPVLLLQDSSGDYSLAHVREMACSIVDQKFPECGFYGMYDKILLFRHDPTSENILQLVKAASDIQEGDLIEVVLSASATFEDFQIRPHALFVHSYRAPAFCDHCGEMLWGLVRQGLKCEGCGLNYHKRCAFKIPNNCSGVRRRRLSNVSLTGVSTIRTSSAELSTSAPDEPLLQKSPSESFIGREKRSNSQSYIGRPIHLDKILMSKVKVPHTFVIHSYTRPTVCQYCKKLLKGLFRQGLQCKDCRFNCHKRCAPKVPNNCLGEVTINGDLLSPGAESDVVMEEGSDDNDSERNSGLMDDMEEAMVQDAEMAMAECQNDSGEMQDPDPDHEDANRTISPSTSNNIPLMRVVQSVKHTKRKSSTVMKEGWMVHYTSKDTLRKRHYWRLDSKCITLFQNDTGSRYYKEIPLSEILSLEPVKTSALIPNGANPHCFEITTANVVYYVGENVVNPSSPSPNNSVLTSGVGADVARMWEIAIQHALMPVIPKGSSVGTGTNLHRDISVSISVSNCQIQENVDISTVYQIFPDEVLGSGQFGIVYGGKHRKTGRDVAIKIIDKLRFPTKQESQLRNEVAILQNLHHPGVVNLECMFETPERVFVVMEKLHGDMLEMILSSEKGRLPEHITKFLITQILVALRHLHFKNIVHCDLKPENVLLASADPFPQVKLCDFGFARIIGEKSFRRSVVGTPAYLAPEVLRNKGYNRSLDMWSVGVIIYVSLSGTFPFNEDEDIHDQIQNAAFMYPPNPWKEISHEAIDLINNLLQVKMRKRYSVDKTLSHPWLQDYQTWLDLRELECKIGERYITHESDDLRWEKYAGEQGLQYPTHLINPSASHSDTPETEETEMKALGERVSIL
Starred values were filed as active, the others as inactive; . = no result shown. This is a sample that favours compounds with a hit; in the whole collection about 12% have one here. Unless noted, no stated cut-off is given here; in the data, active means inhibition above about 50%; inactive means the rest.

SMILES	Arbovirus inh	Rad51 HR inh	CHOP inhibitor	L major viab	Wee1 degr inh	PKD1 kinase inh
CC1(C)CC(=O)C(=Cc2cn(CCC#N)nc2-c2ccc(Cl)cc2)C(=O)C1	4.8	17.6	-6.5	0.0	4.3	-2.2
CCCCN(CCCC)Cc1cc2ccccc2c2c1COC2	3.5	-0.8	76.3*	27.4	3.1	-3.8
CC1(C)CCC23CC[C@]4(C)C(OC2=O)(C3C1)[C@H]1O[C@H]1C1[C@@]2(C)CC[C@@H](O)C(C)(C)C2CC[C@]14C (stereo partly specified)	.	4.8	.	.	.	.
O=C(O)CSc1nc(-c2ccccc2)nc2c1oc1ccccc12	-3.3	11.0	11.6	-1.7	0.6	1.0
O=c1[nH]c(=O)n(Cc2ccccc2)c2c1CCC2	-0.2	-7.8	-15.5	2.6	-2.1	-6.5
COc1ccc(C(c2nnnn2C2CCCCC2)N2CCN(c3ccc(OC)cc3)CC2)cc1 (stereo unspecified)	0.0	-4.2	-22.5	89.1*	-1.3	2.7
O=C(O)C1C(=O)NCC1c1ccccc1 (stereo unspecified)	1.4	.	9.2	-4.1	-2.4	-4.2
CCN1C=C(C(=O)OC)C(c2cccc(C)c2)C(C(=O)OC)=C1	1.2	7.3	-15.8	-3.3	3.4	-25.9
O=C(CN1CCCCCCC1)NC(=O)NC1CCCCC1	1.0	24.7	39.8	57.5*	1.8	1.8
CCCOC(=O)c1c(-c2ccc(C)cc2C)csc1NC(=O)C1C2CCC(O2)C1C(=O)O (stereo unspecified)	22.7	.	-58.5	-3.1	0.0	1.7
O=C(NCCn1cc(SCc2ccc(F)cc2)c2ccccc21)c1c(F)cccc1F	-0.9	0.3	29.1	1.3	8.8	-6.8
Cc1ncsc1CCOC(=O)c1cccc([N+](=O)[O-])c1	5.0	-11.0	10.6	13.2	-2.0	0.6
CCSc1nnc(NC(=O)CCCOc2ccc(C)cc2)s1	11.6	11.3	27.4	-1.4	-0.8	-6.6
NS(=O)(=O)c1ccc(CCNC(=O)Nc2ccc(Cl)c(Cl)c2)cc1	-22.8	2.4	36.6	75.7*	-2.7	0.8
Cn1c(=O)n(Cc2ccccc2)c(=O)c2c1nc1n2CCCN1CCc1ccccc1	0.6	0.4	41.9	100.4*	0.5	-2.7
Cc1cc(C)c2c(N)c(C(=O)c3ccc(Cl)c(Cl)c3)sc2n1	-15.8	11.6	14.2	100.2*	-1.2	-5.4
c1ccc(-c2cc(N3CCOCC3)nc(-c3ccccc3)n2)cc1	-4.8	-9.3	89.4*	-8.4	-3.8	0.1
COc1ccc(C2C3=C(CC(C)(C)CC3=O)Oc3ncn(Cc4ccccc4)c(=N)c32)cc1 (stereo unspecified)	-30.2	0.2	26.2	63.1*	1.6	4.0
COc1cc(NC(=O)Nc2ccccc2)c(OC)cc1NC(=O)CN1CCCCC1	-10.0	-8.9	90.1*	44.3	0.2	-6.5
O=C(Cn1nc(CNc2ccc(Cl)cc2)[n+]2c1CCCCC2)c1ccc(Br)cc1	14.6	.	-9.1	59.1*	0.2	13.6
CCc1ccc(OCCCC(=O)Nc2ccc(S(N)(=O)=O)cc2)cc1	-3.2	.	37.4	8.9	-0.2	-4.0
O=C(O)CCc1ccc(-c2ccc(Cl)cc2)o1	2.1	-0.8	-11.5	-1.4	-1.3	3.9
COc1ccc(C2=CC(=O)CC(c3ccccc3)C2)cc1 (stereo unspecified)	14.7	-3.7	38.7	59.1*	-2.8	1.4
CCc1ccc(-c2nc(CSCC(=O)N3CCN(c4ncccn4)CC3)c(C)o2)cc1	-3.3	.	90.0*	2.7	0.3	-11.2
CCC(=O)NC1=C(Cl)C(=O)C(NC(=O)CC)=C(Cl)C1=O	.	10.5	86.7*	.	2.3	.
SMILES	Arbovirus inh	Rad51 HR inh	CHOP inhibitor	L major viab	Wee1 degr inh	PKD1 kinase inh
COc1ccc(C)cc1S(=O)(=O)N(CC(=O)Nc1cccc([N+](=O)[O-])c1)c1ccccc1	3.6	-4.1	0.7	56.0*	-0.3	-5.2
O=C(Nc1ccc(OCC(=O)N2CCC(Cc3ccccc3)CC2)cc1)c1ccco1	-1.2	4.4	32.5	50.9*	-1.7	4.5
CCC(C)(C)NC(=O)C(c1ccc(OC)cc1)N(Cc1cccs1)C(=O)CCC(=O)Nc1cc(C)on1 (stereo unspecified)	-8.6	1.5	44.0	97.4*	-0.3	-5.5
CCn1c(SCC(=O)Nc2cccc(C)c2)nc2nc3c(cc2c1=O)COC(C)(C)C3	.	2.3	30.3	.	0.4	.
CC(NC(=O)C(=O)NCCC1=CCCCC1)c1ccccc1 (stereo unspecified)	-3.6	.	95.2*	-3.8	8.8*	12.7
CCOC(=O)c1c(OCC)[nH]c2ccc(O)cc12	2.8	-12.2	72.5*	-2.2	-0.1	-3.2
NC(=S)N=Nc1c(O)n(Cc2ccc(Br)cc2)c2ccccc12	-0.3	3.7	-22.5	10.0	3.8	-8.4
COc1ccc(/C=C/C(=O)c2nc3ccccc3n2CC(=O)c2ccc(OC)cc2)cc1	-3.8	0.2	41.2	75.1*	-0.7	-3.6
Cc1cnc(NC(=O)c2cc3c(C)nn(-c4ccccc4)c3s2)s1	-12.3	.	86.5*	10.3	4.3	-3.9
COc1ccc(NC(=S)N2CCCC(c3nc4ccc(C)cc4[nH]3)C2)cc1 (stereo unspecified)	-1.2	4.5	31.4	94.2*	-0.3	-3.4
Cc1cc(-c2n[nH]c(=S)n2/N=C/c2cccc([N+](=O)[O-])c2)n[nH]1	2.6	2.5	25.0	50.5*	-1.3	-2.4
COC(=O)C1CCN(CCCOc2ccc(CN3CCN(c4ccc([N+](=O)[O-])cc4)CC3)cc2)CC1	10.8	.	-14.1	95.1*	0.2	9.1
COc1cc(NC(=O)Cn2c(=O)n(-c3cccc(C)c3)c(=O)c3c(C)c(C)sc32)cc(OC)c1	-11.5	-13.6	92.4*	-0.2	-2.0	-4.4
O=C(CN1CCC(NC(=O)c2ccccc2F)CC1)Nc1ccc2c(c1)OCCO2	-6.0	3.2	15.8	-3.5	5.2	-4.1
CC(C)Nc1nc(NC(C)C)nc(N(C)C#N)n1	-1.4	6.9	5.5	-2.3	3.4	-6.5
Cc1[nH]c2ccccc2c1SCC(=O)N1CCCc2ccccc21	7.6	3.3	63.7	99.5*	-1.1	-8.7
CN(C)CC(CCCCC(CN(C)C)C(=O)c1ccccc1)C(=O)c1ccccc1 (stereo unspecified)	.	19.1	-22.2	.	-2.8	.
COC(=O)COc1cccc2c(=O)n(CC(=O)NCc3ccc(F)cc3)ccc12	-7.6	6.6	-12.0	-6.8	11.7*	-6.1
NC1=NC(=Nc2cccc(S(=O)(=O)N3CCOCC3)c2)c2ccccc21	.	.	24.8	.	-3.0	.
CSc1nc(N)nc(SCC(=O)Nc2cccc(F)c2)c1C#N	5.0	-8.8	56.0	9.3	2.1	3.3
O=C(N/N=C/c1ccccc1O)c1cccc(C(F)(F)F)c1	-26.2	9.3	54.0	97.7*	1.9	7.4
CCCSc1cc(NCCOC(C)=O)c([N+](=O)[O-])c2nonc12	-5.9	3.7	19.9	67.0*	-2.0	6.2
Cc1cccc(-n2c(O)c(C=Nc3ccc(O)cc3)c3ccccc3c2=O)n1	-14.4	.	14.8	2.8	-0.2	-10.5
